Reference: ChEMBL document CHEMBL1122378, “Antiallergic agents. 2. N-(1H-tetrazol-5-yl)-6-phenyl-2-pyridinecarboxamides” (1983)

Assays:
Format in all cases: functional
[1] = test system: Rattus norvegicus; experiment: Antiallergic activity against passive cutaneous anaphylaxis (PCA) in male Sprague-Dawley rats after 10.0 mg/kg oral administration;p<0.1
Method in brief: (§1)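 IgE antiserum raised in male Sprague-Dawley rats (ca. 200 g) by immunization with Ascaris suum extract (2 then 0.2 mg protein), bled 2 weeks after the second dose. Recipients got 0.05 mL diluted antiserum intracutaneously on the back. Blued area (product of two diameters) was read at 30 min.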

[2] = test system: Rattus norvegicus; experiment: Antiallergic activity against passive cutaneous anaphylaxis (PCA) in male Sprague-Dawley rats after 3.0 mg/kg oral administration; method in brief: as §1
[3] = test system: Rattus norvegicus; experiment: Inhibition of passive cutaneous anaphylaxis in male Sprague-Dawley rats following 1 mg/kg p.o. administration; Not significant.; details: route oral; method in brief: as §1
[4] = test system: Rattus norvegicus; experiment: Antiallergic activity against passive cutaneous anaphylaxis (PCA) in male Sprague-Dawley rats after 3.0 mg/kg oral administration;p<0.1; method in brief: as §1
[5] = test system: Rattus norvegicus; experiment: Inhibition of passive cutaneous anaphylaxis in male Sprague-Dawley rats following 10 mg/kg p.o. administration.; details: route oral; method in brief: as §1
[6] = test system: Rattus norvegicus; experiment: Antiallergic activity against passive cutaneous anaphylaxis (PCA) in male Sprague-Dawley rats after 1.0 mg/kg oral administration;p<0.1; method in brief: as §1
[7] = test system: Rattus norvegicus; experiment: Antiallergic activity against passive cutaneous anaphylaxis (PCA) in male Sprague-Dawley rats after 0.3 mg/kg oral administration; method in brief: as §1
[8] = test system: Rattus norvegicus; experiment: Antiallergic activity against passive cutaneous anaphylaxis (PCA) in male Sprague-Dawley rats after 3.0 mg/kg oral administration;p<0.1.; method in brief: as §1
[9] = test system: Rattus norvegicus; experiment: Antiallergic activity against passive cutaneous anaphylaxis (PCA) in male Sprague-Dawley rats after 3.0 mg/kg oral administration;not statistically significant; method in brief: as §1
[10] = test system: Rattus norvegicus; experiment: Antiallergic activity against passive cutaneous anaphylaxis (PCA) in male Sprague-Dawley rats after 0.3 mg/kg oral administration;p<0.1; method in brief: as §1
[11] = test system: Rattus norvegicus; experiment: Inhibition of passive cutaneous anaphylaxis in male Sprague-Dawley rats following 0.3 mg/kg p.o. administration; Not significant.; details: route oral; method in brief: as §1

| SMILES | inhibition in vivo at 10 mg/kg [1] | inhibition in vivo at 3 mg/kg [2] | inhibition in vivo at 1 mg/kg [6] | further results |
| --- | --- | --- | --- | --- |
| Nc1cccc(-c2cccc(C(=O)Nc3nn[nH]n3)n2)c1 | 57% | 0% | – | – |
| COc1cc(C(=O)Nc2nn[nH]n2)nc(-c2ccc(OC)c(OC)c2)c1 | – | – | – | inhibition in vivo at 1 mg/kg [3]: 18%; inhibition in vivo at 3 mg/kg [4]: 62%; inhibition in vivo at 10 mg/kg [5]: 51% |
| COc1ccc(-c2cc(C)cc(C(=O)Nc3nn[nH]n3)n2)cc1 | 52% | 43% | – | – |
| O=C(Nc1nn[nH]n1)c1cc(Cl)cc(-c2ccc(Cl)cc2)n1 | 63% | 11% | – | – |
| Cc1ccc(-c2cc(C(C)C)cc(C(=O)Nc3nn[nH]n3)n2)cc1 | – | – | – | inhibition in vivo at 1 mg/kg [3]: 20%; inhibition in vivo at 3 mg/kg [4]: 42% |
| CCCOc1cc(C(=O)Nc2nn[nH]n2)nc(-c2ccccc2)c1 | – | 100% | 27% | inhibition in vivo at 0.3 mg/kg [7]: 0% |
| CCc1ccc(-c2cc(C)cc(C(=O)Nc3nn[nH]n3)n2)cc1 | – | – | – | inhibition in vivo at 10 mg/kg [5]: 100%; inhibition in vivo at 3 mg/kg [8]: 35% |
| Cc1ccc(-c2cc(Cl)cc(C(=O)Nc3nn[nH]n3)n2)cc1C | 58% | – | – | inhibition in vivo at 3 mg/kg [9]: 32% |
| COc1cc(C(=O)Nc2nn[nH]n2)nc(-c2cccc(N)c2)c1 | 58% | 41% | 27% | – |
| COc1cc(C(=O)Nc2nn[nH]n2)nc(-c2ccc(N)cc2)c1 | – | – | 50% | inhibition in vivo at 0.3 mg/kg [10]: 12% |
| CCCc1cc(C(=O)Nc2nn[nH]n2)nc(-c2ccccc2)c1 | – | – | – | inhibition in vivo at 10 mg/kg [5]: 85%; inhibition in vivo at 3 mg/kg [8]: 22% |
| COc1cc(C(=O)Nc2nn[nH]n2)nc(-c2ccc(C(C)(C)C)cc2)c1 | – | – | – | inhibition in vivo at 1 mg/kg [3]: 29%; inhibition in vivo at 3 mg/kg [4]: 68% |
| O=C(Nc1nn[nH]n1)c1cccc(-c2ccccc2)n1 | – | 74% | 36% | inhibition in vivo at 10 mg/kg [5]: 81% |
| CCCCc1ccc(-c2cc(C)cc(C(=O)Nc3nn[nH]n3)n2)cc1 | – | 67% | 42% | inhibition in vivo at 0.3 mg/kg [11]: 17% |
